# Measured values as given in article PMC5110367 (Nature chemical biology, 2016).
# Positions count from the first letter of the chain named. Like-named read-outs stand apart in the source and are kept apart here.
# Columns and labels:
# PPARα [1] = target: T1, PPARα (Mus musculus, UniProt P23204); type: binding; conditions: lenti-FL-Ppara-transduced Ppara-null neurons; not with empty lenti-vector
# T1 sequence (P23204 1-468): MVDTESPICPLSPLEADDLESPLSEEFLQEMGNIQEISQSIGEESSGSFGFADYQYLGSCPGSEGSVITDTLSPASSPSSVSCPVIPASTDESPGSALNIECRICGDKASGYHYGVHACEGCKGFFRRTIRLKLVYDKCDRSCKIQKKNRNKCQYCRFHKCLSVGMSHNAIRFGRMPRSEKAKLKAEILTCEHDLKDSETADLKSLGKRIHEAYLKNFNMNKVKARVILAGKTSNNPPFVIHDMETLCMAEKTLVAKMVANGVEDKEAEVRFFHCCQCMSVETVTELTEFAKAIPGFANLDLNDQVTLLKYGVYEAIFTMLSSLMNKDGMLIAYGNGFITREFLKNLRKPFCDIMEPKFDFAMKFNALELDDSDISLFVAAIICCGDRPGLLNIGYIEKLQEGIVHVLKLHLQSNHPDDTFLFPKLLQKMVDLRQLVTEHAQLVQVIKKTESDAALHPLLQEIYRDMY
# PPARα [2] = target: T2, PPARα (Mus musculus, UniProt P23204, Y314D); type: binding; conditions: lenti-GFP-Y314D-Ppara-transduced Ppara-null neurons
# T2 sequence (P23204 1-468 Y314D): T1 sequence (P23204 1-468) with Y314D
# [3] = tested on: Ppara-null hippocampal neurons; assay: Dendritic spine density; type: cell-based, mouse; conditions: Ppara-null neurons transduced with lenti-FL-Ppara or lenti-Y464D-Ppara
# In short: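 Ppara-null hippocampal neurons were taken from E18 fetuses and treated with 10 μM AraC to remove glia. They were differentiated 9–10 days, then transduced 48 h with lentivirions carrying GFP (vector), FL-Ppara or Y464D-Ppara. Neurons then received vehicle (DMSO) or test compound for 24 h. They were stained with Dylight-554-phalloidin, and spine density was scored by fluorescence microscopy.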
# [4] = tested on: Ppara-null hippocampal neurons; type: cell-based, mouse
# In short: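 Cell lysates were made in RIPA buffer with protease/phosphatase inhibitors, needle-sheared, rotated 30 min at 4°C and spun at 18,000 × g. Samples of 15–30 μg were run on 10% or 12% SDS gels and semidry-transferred to nitrocellulose. Anti-CREB (1:1000) was applied overnight at 4°C, then IR-dye secondary (1:17,000) for 45 min at room temperature. Infrared imaging followed, with densitometry normalised to loading controls.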
# Y314D/Y464D-Ppara = target: T3, Y314D/Y464D-Ppara (Mus musculus, UniProt P23204, Y314D/Y464D); type: cell-based; conditions: Ppara-null astrocytes transduced with lenti-Y314D/Y464D-Ppara, 4 h
# T3 sequence (P23204 1-468 Y314D/Y464D): T1 sequence (P23204 1-468) with Y314D, Y464D
# Y464D-Ppara = target: T4, Y464D-Ppara (Mus musculus, UniProt P23204, Y464D); type: cell-based; conditions: Ppara-null astrocytes transduced with lenti-Y464D-Ppara, 4 h
# T4 sequence (P23204 1-468 Y464D): T1 sequence (P23204 1-468) with Y464D
# primary mouse astrocytes = assay: MTT cell viability of tk-PPREx3-Luc-transfected astrocytes; type: cell-based; conditions: higher concentrations, 4 h
# PPARα [5] = target: T1, PPARα; assay: PPRE-driven luciferase assay in primary astrocytes; type: cell-based; conditions: cultured astrocytes, different concentrations, 4 h
# [6] = tested on: Ppara-null hippocampal neurons; assay: AMPA-driven calcium influx in transduced Ppara-null hippocampal neurons; type: cell-based, mouse; conditions: 50 μM N20C present
# In short: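 Primary hippocampal neurons came from pooled E18 Ppara-null fetal mice. Tissue was trypsinised 5 min at 37°C and plated on poly-D-lysine in neurobasal medium. AraC (10 μM) was added next day, and cells differentiated for 9–10 days. Neurons were lentivirally transduced with the indicated Ppara construct, then given the test compound. 50 μM N20C blocked NMDA-receptor calcium flow during AMPA stimulation. Mean of three independent experiments.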
# [7] = Ppara-null neurons transduced with FL-Ppara
# [8] = Ppara-null neurons transduced with lenti-Y314D-Ppara
# [9] = Ppara-null neurons transduced with lenti-Y464D-Ppara
# [10] = Ppara-null neurons transduced with lenti-Y464D/Y314D-Ppara
# [11] = lenti-Y314D/Y464D-Ppara-transduced
SMILES,"binding to de novo-synthesized PPARα (immunoprecipitation, GC-MS) (PPARα [1])",ligand detected by GC-MS in nuclear extract (PPARα [2]),density of dendritic spines [3],"expression of CREB [4, 7]","expression of CREB [4, 8]","expression of CREB [4, 9]","expression of CREB [4, 10]",PPRE-luciferase activity (Y314D/Y464D-Ppara),PPRE-luciferase activity (Y464D-Ppara),cytotoxicity (MTT) (primary mouse astrocytes),PPRE-luciferase activity (PPARα [5]),AMPA-mediated calcium influx ([6]; lenti-FL-Ppara-transduced),AMPA-mediated calcium influx ([6]; lenti-Y314D-Ppara-transduced),"AMPA-mediated calcium influx [6, 11]",AMPA-mediated calcium influx ([6]; lenti-Y464D-Ppara-transduced)
"CCCCCCCCCCCCCCCC(N)=O [HEX, hexadecanamide]",found to be bound to de novo-synthesized PPARα,low amount,"stimulated the density of spines only when Ppara-null neurons were transduced with lenti-FL-Ppara, but not lenti-Y464D-Ppara",stimulated the expression of CREB,only partially restored the expression of CREB,remained unable to increase the expression of CREB,remained unable to increase the expression of CREB,unable to stimulate PPRE-luciferase activity,unable to stimulate PPRE-luciferase activity,significant level of cytotoxicity,increased the PPRE-luciferase activity in a dose-dependent manner,stimulated AMPA-mediated calcium influx,only able to partially restore,remained unable to increase AMPA mediated calcium influx,remained unable to increase AMPA mediated calcium influx
"CCCCCCCCC=CCCCCCCCC(N)=O [OCT, 9-octadecenamide]",found to be bound to de novo-synthesized PPARα,low amount,"stimulated the density of spines only when Ppara-null neurons were transduced with lenti-FL-Ppara, but not lenti-Y464D-Ppara",stimulated the expression of CREB,only partially restored the expression of CREB,remained unable to increase the expression of CREB,remained unable to increase the expression of CREB,unable to stimulate PPRE-luciferase activity,unable to stimulate PPRE-luciferase activity,significant level of cytotoxicity,increased the PPRE-luciferase activity in a dose-dependent manner,stimulated AMPA-mediated calcium influx,only able to partially restore,remained unable to increase AMPA mediated calcium influx,remained unable to increase AMPA mediated calcium influx
